Data from ChEMBL document CHEMBL1129371, “Bis tertiary amide inhibitors of the HIV-1 protease generated via protein structure-based iterative design” (J Med Chem, 1996).
pEC50, pKi: −log10 of the molar value. Blank lines part the entries; values can stand above or below the molecule they belong to.

What was measured:
[1] = Oral bioavailability in rat (dose 50 mg/kg); type: ADME, organism-based; details: in vivo
[2] = Pharmacokinetic parameter half life determined after intravenous administration of 50 mg/kg to rat; type: ADME, organism-based; parameters: dose 50 mg/kg, route intravenous; details: in vivo
[3] = Pharmacokinetic parameter Cmax determined after oral administration of 50 mg/kg to rat; type: ADME, organism-based; parameters: dose 50 mg/kg, route oral; details: in vivo
[4] = test system: Human immunodeficiency virus 1; experiment: (§1) Effective dose against inhibition of HIV-1 protease in CEM cells; type: functional; details: Human immunodeficiency virus 1, CCRF-CEM; read-out: ED50 (the source's name)
Outline: (§2)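 HIV-1-induced killing of CEM-SS cells; cell viability read by MTT tetrazolium metabolism. ED50 = concentration giving 50% inhibition of HIV-1-induced cell death. Run at Southern Research Institute.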

[5] = Pharmacokinetic parameter half life determined after peroral administration of 15 mg/kg to dog; details: in vivo, po
[6] = Pharmacokinetic parameter Cmax determined after peroral administration of 25 mg/kg to monkey; type: ADME, organism-based; parameters: dose 25 mg/kg, route oral; details: simiiformes, in vivo, po
[7] = Pharmacokinetic parameter Cmax determined after intravenous administration of 50 mg/kg to rat; type: ADME, organism-based; parameters: dose 50 mg/kg, route intravenous; details: in vivo
[8] = molecular target: T1, Human immunodeficiency virus type 1 protease (Human immunodeficiency virus 1, UniProt Q72874); experiment: Binding affinity against HIV-1 protease
[9] = Pharmacokinetic parameter Cmax determined after peroral administration of 15 mg/kg to dog; details: in vivo, po
[10] = Pharmacokinetic parameter Cmax determined after peroral administration of 15 mg/kg to dog; type: ADME, organism-based, Canis lupus familiaris; parameters: dose 15 mg/kg, route oral; details: in vivo, po
[11] = Toxic concentration at which 50% of CEM-SS cells were viable (uninfected with virus) as determined by metabolism of MTT in(uM).; type: toxicity, cell-based; details: human, read-out: TC50 (the source's name)
Outline: (§3)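 Uninfected CEM-SS cells; viability read by MTT metabolism. TC50 = concentration giving 50% reduction in number of viable cells; reported in μM.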

[12] = Pharmacokinetic parameter Cmax determined after peroral administration of 25 mg/kg to monkey; No levels; type: ADME, organism-based; parameters: dose 25 mg/kg, route oral; details: simiiformes, in vivo, po
Rattus norvegicus = experiment: Pharmacokinetic parameter Cmax determined after oral administration of 50 mg/kg to rat; No levels; type: ADME, organism-based; parameters: dose 50 mg/kg, route oral; details: in vivo
[13] = molecular target: T1, Human immunodeficiency virus type 1 protease; experiment: Compound was tested for binding affinity against HIV protease
CEM-SS = experiment: as §1; type: functional; details: Homo sapiens, read-out: ED50 (the source's name); outline: as §2
[14] = Toxic concentration at which 50% of CEM-SS cells were viable (uninfected with virus) as determined by metabolism of MTT; type: toxicity, cell-based; details: human, read-out: TC50 (the source's name); outline: as §3
[15] = Toxic concentration at which 50% of CEM-SS cells were viable (uninfected with virus) as determined by metabolism of MTT in(uM); type: toxicity, cell-based; details: human, read-out: TC50 (the source's name); outline: as §3

Structure (SMILES): CCC1(N(CCO)C(=O)c2ccccc2CCC(O)Cc2ccc(C)cc2C(=O)N(CC(CO)CO)C(C)(C)c2ccccc2)CCCC1 (centres undefined)
bioavailability [1]: 7% | half-life [2]: 1 h | Cmax [3]: 1.16 µg/mL | pEC50 [4]: 6.02 | half-life [5]: 0.34 h | Cmax [6]: 0.81 µg/mL | Cmax [7]: 52.2 µg/mL | pKi [8]: 8.00 | Cmax [9]: 1.17 µg/mL

Structure (SMILES): CC(C)(C)N(CCO)C(=O)c1ccccc1CCC(O)Cc1ccccc1C(=O)N(CCO)C(C)(C)Cc1ccccc1 (centres undefined)
pKi [8]: 5.89

bioavailability [1]: 31% | half-life [2]: 1.7 h | Cmax [10]: 0.59 µg/mL | Cmax [3]: 1.4 µg/mL | pEC50 [4]: 6.14 | Cmax [12]: No levels | Cmax [7]: 111 µg/mL | pKi [8]: 8.70
Structure (SMILES): CCC1(N(CCO)C(=O)c2ccccc2CCC(O)Cc2ccc(Cl)cc2C(=O)N(CCO)C(C)(C)c2ccccc2)CCCC1 (centres undefined)
CC50 [11]: 97 µM

Structure (SMILES): CCC1(N(CCO)C(=O)c2ccccc2CCC(O)Cc2ccc(C)cc2C(=O)N(CCO)C(C)(C)c2ccc(O)cc2)CCCC1 (centres undefined)
bioavailability [1]: 0% | half-life [2]: 1.4 h | Cmax (Rattus norvegicus): No levels | pEC50 [4]: 6.06 | Cmax [7]: 41.3 µg/mL | pKi [8]: 8.22

Structure (SMILES): CC(C)(C)N(CCO)C(=O)c1ccccc1CC(O)CSc1ccccc1C(=O)N(CCO)C(C)(C)C (centres undefined)
pKi [8]: 4.74

pKi [13]: 9.05 | pEC50 (CEM-SS): 8.70
Structure (SMILES): CC(C)(C)NC(=O)[C@@H]1C[C@@H]2CCCC[C@@H]2CN1C[C@@H](O)[C@H](Cc1ccccc1)NC(=O)[C@H](CC(N)=O)NC(=O)c1cnc2ccccc2c1
CC50 [14]: > 10 µM

Structure (SMILES): Cc1ccc(CCC(O)Cc2ccccc2C(=O)N(CCO)C(C)(C)c2ccccc2)c(C(=O)N(CCO)C(C)(C)C)c1 (centres undefined)
pEC50 [4]: 5.31 | pKi [8]: 6.82

pKi [8]: 4.47
Structure (SMILES): CC(C)(C)NC(=O)c1ccccc1SCC(O)Cc1ccccc1C(=O)N(CCO)C(C)(C)C (centres undefined)

Structure (SMILES): CCC1(N(CCO)C(=O)c2ccccc2CCC(O)Cc2ccc(C)cc2C(=O)N(CCO)C(C)(C)c2ccc(OCCN3CCOCC3)cc2)CCCC1 (centres undefined)
pEC50 [4]: 6.08 | pKi [8]: 8.05

Structure (SMILES): CC(C)(c1ccccc1)N(CCO)C(=O)c1ccccc1CCC(O)Cc1ccccc1C(=O)N(CCO)C(C)(C)c1ccccc1 (centres undefined)
pEC50 [4]: 5.66 | CC50 [15]: 122 µM | pKi [8]: 7.68

Structure (SMILES): CCCC(CC)(CC)N(CCO)C(=O)c1cc(C)ccc1CC(O)CCc1ccccc1C(=O)N(CCO)C1(CC)CCCC1 (centres undefined)
pEC50 [4]: 5.86 | pKi [8]: 8.22

Structure (SMILES): CCC1(N(CCO)C(=O)c2ccccc2CCC(O)Cc2ccc(C)cc2C(=O)N(CCC(O)CO)C(C)(C)c2ccccc2)CCCC1 (centres undefined)
bioavailability [1]: 2% | half-life [2]: 1.3 h | Cmax [3]: 0.84 µg/mL | pEC50 [4]: 6.07 | Cmax [7]: 111 µg/mL | pKi [8]: 8.00

Structure (SMILES): CCCC(CC)(CC)N(CCO)C(=O)c1ccccc1CC(O)CCc1ccccc1C(=O)N(CCO)C(C)(C)C (centres undefined)
pEC50 [4]: 5.43 | pKi [8]: 6.96

Structure (SMILES): CC(C)(C)N(CCO)C(=O)c1ccccc1CCC(O)Cc1ccccc1C(=O)N(CCO)[C@@]12CCCC[C@@H]1CCC2 (relative stereo)
pEC50 [4]: 5.12 | pKi [8]: 7.19
